Compound activity from PubChem.
This excerpt belongs to a sample that is enriched for hits.
PolyA inhibitor = blocks polyadenylation in yeast reporter cells; hit rate 0.02% among 300,000; S. cerevisiae SKY197-pL101 polyadenylation reporter, beta-gal luminescence; efflux-impaired pdr1/pdr3 knockout yeast; score 100 = 6 SD above DMSO; activity score, % at 12 µM;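 active means lowest replicate activity score at least 50, where 100 means six control SD above control mean; inconclusive means lowest score under 50 but half or more replicates reach 50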;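 further: yeast exposed to compound for 9 h at 30 °C; higher score means more reporter readthrough which indicates perturbed polyadenylation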
NALP3 yeast inh = inhibitors of NALP3 inflammasome in yeast | Yeast reconstituted NLRP3/ASC/caspase-1, beta-gal luminescence, 24 h | inhibition, % at 10 µM | hit rate 0.39% among 330,000 | AID 2825;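 active means inhibition of 50% or more; inactive means inhibition below 50%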;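 further: plate controls were induced DMSO wells for no effect and uninduced yeast grown without galactose for full effect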
T cruzi repl = T. cruzi replication inhibition | T. cruzi beta-gal in NIH3T3, luminescence, 90 h | inhibition, % (concentration not given with the values) | hit rate 1.4% among 300,000 | AID 1885;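 active means mean inhibition across valid replicates above about 55%, limit read from the data; inconclusive means mean below that limit but half or more replicates reach it; inactive means mean below it, under half of replicates reach it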;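 further: signal also drops with host cell toxicity which is not excluded here; 0% = plate median of DMSO wells and 100% = zero luminescence signal; higher percent means less beta-gal luminescence so fewer parasites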
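System: Mouse NIH/3T3 fibroblasts infected with β-gal-expressing T. cruzi Tulahuen C4 | Quantity: NIH/3T3 cells, 5,000 per well | Reagent: 5000 reporter trypomastigotes per well | Dosing: Compound pinned at 50 nL/well, DMSO | Schedule: 3 h host attachment, then at least 90 h co-culture | Detection: GalScreen luminescence, 60 min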
Calb FLC = C. albicans growth modulation with fluconazole. hit rate 0.57% among 300,000. C. albicans CaCi-2 (fluconazole-resistant clinical isolate) + fluconazole, Alamar Blue growth, 48 h. growth inhibition, % (concentration not given with the values);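 active means growth inhibition above about 58% in most replicates, limit read from the data, passing the limit was not always enough; inconclusive means exactly half the replicates above a set limit; inactive means most replicates below a set limit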;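 further: all wells also contain fluconazole at 8 µg/ml as a sub-toxic cotreatment; 0% = median of DMSO wells and 100% = median of geldanamycin control wells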
L major viab = inhibitors of Leishmania major promastigote growth. inhibition, % at 10 µM. Leishmania major promastigotes, resazurin fluorescence viability. hit rate 9% among 200,000; in the data active means inhibition above about 50%;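 further: promastigotes grown with compound for 44 hours at 28 °C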
NALP1 yeast inh = inhibitors of NALP1 inflammasome in yeast; S. cerevisiae NALP1/ASC/caspase-1 growth, X-gal OD620, 72 h; inhibition, % at 10 µM; hit rate 0.61% among 280,000; AID 2071; in the data active means inhibition mostly above about 24%, no sharp cut-off; inactive means mostly below about 32%
An asterisk follows results filed as active; ? = inconclusive; / = no result shown.

SMILES	PolyA inhibitor	NALP3 yeast inh	T cruzi repl	Calb FLC	L major viab	NALP1 yeast inh
CCN(CCCNC(=O)CC(C(=O)N1CCc2ccccc21)n1ccnc1)c1ccccc1 (configuration not stated)	-4	5	29	0	100*	12
COc1ccccc1NC(=O)c1sc2ncn(Cc3cccc4ccccc34)c(=O)c2c1C	-3	-7	46	3	0	27
CCOc1ccccc1N1CCN(C(=O)c2c(-c3ccccc3Cl)noc2C)CC1	4	16	2	2	71*	15
CCCc1[nH]nc2c1C(c1ccccc1OCC)C(C#N)=C(N)O2 (configuration not stated)	-2	18	-13	-3	54*	2
CCC(C)(C)n1nnnc1CN(Cc1ccco1)Cc1cc2cc3c(cc2[nH]c1=O)OCO3	5	9	-18	-6	-3	25
CCCOc1ccc(NC(=O)CC2C(=O)N(CC)C(=S)N2CCCN2CCN(Cc3ccccc3)CC2)cc1 (configuration not stated)	-12	-15	6	-30	99*	6
Cc1cc(NC(=O)c2c(F)cccc2Cl)n(-c2nc3ccccc3[nH]2)n1	-14	6	25	109*	25	17
CC(=O)c1ccc(N2CCN(C(=O)Cn3cnc(S(=O)(=O)N4CCCCC4)c3)CC2)cc1	28	-6	-5	-6	/	-26
O=C(CC1S/C(=N/N=C/c2cccs2)NC1=O)Nc1ccc(Cl)c(Cl)c1 (configuration not stated)	-19	-9	2	5	25	19
COc1ccc(C2CC(C)(c3ccc(OC)cc3OC)Nc3ccccc3N2)c(OC)c1 (configuration not stated)	-12	-6	73*	?	62*	14
CCOc1cc(CNCCCN2CCOCC2)cc(Cl)c1OCC(=O)NC(C)(C)C	1	6	51	-10	/	15
COc1cc(S(=O)(=O)N(Cc2ccco2)C2CCCC2)ccc1-n1cnnn1	-15	5	9	2	71*	24
O=C(Cn1nc(Cc2cccnc2)c2ccccc2c1=O)N1CCN(C(=O)c2ccco2)CC1	-21	-6	-5	-1	73*	16
CCOC(=O)N1CCN(C(=O)C2CCN(S(=O)(=O)c3cc(Cl)ccc3Cl)CC2)CC1	-9	28	1	?	99*	12
C=CCSc1nnc2nc3[nH]c4c(C)cccc4c3nn12	-1	16	-4	11	72*	-3
CCOc1cccc(/C=C/c2ccc3cccc(O)c3n2)c1OC	1	-8	84*	?	/	23
Cc1ccc(C(c2cc(Cl)c3cccnc3c2O)N2CCN(C)CC2)cc1 (configuration not stated)	-11	38	30	88*	/	-8
CN1CCC(N(C)C(=O)c2ccccc2Nc2ccc(SC(F)F)cc2)CC1	-1	11	59*	4	14	11
COCCN(C(=O)COC(=O)Cc1cccc(OC)c1)c1c(N)n(CC(C)C)c(=O)[nH]c1=O	12	7	-11	-3	/	/
O=S(=O)(NC1CCCC1)c1ccc(S(=O)(=O)N2CCCN(Cc3ccccc3)C2)cc1	8	4	30	-3	84*	20
COC(=O)c1ccccc1NC(=O)Cn1cnc2c(cnn2-c2ccccc2)c1=O	-3	2	-2	-8	-8	11
O=C(CN1C(=O)NC2(CCCC2)C1=O)Nc1ccccc1N1CCCCC1	17	12	-1	-2	/	/
Cc1ccccc1NC(=O)c1ccc(Cl)c(NC(=O)c2cccnc2)c1	5	15	-2	-2	-4	3
CCN(C(=O)c1ccc(S(=O)(=O)N2CCCC2)cc1)C1CCS(=O)(=O)C1 (configuration not stated)	12	12	4	5	/	/
C(C#CCCCCCCCCC[n+]1ccccc1)#CCCCCCCCCC[n+]1ccccc1	-35	/	8	110*	/	82*
COc1cccc(C(=O)N(Cc2cc3cc(C)ccc3[nH]c2=O)CC2CCCO2)c1 (configuration not stated)	9	10	11	7	75*	-4
O=C(Cc1ccc(Cl)cc1)NNC(=S)NC(=O)c1cccs1	-19	30	-20	109*	/	16
N#Cc1cn(Cc2ccccc2)c2ccccc12	-17	35	-15	-1	7	27*
Cc1ccc(-c2nn(-c3ccccc3)c3[nH]c(=O)c(CNCCN(C)C)cc23)cc1	/	/	/	/	/	9
CCC(Oc1ccc(Cl)cc1)C(=O)N1CC(=O)Nc2ccccc21 (configuration not stated)	2	-9	2	23	/	11
